The entries come from a sample that favours hits as a whole.
INS-1E rescue: protection of INS-1E cells from cytokine death, primary screen, ATP luminescence, single point; INS-1E cytokine-induced death, 48 h; normalised: neutral wells 0, positive control 100; protection from cytokine-induced ATP loss, % at 10 µM; 0.1% of 20,000 active;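 active means mean replicate protection from cytokine-induced ATP loss at least 50% and at least 75% of replicates each reaching 50%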
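assay system = INS-1E rat insulinoma cells | amount = 8000 cells per well | medium = phenol-red-free RPMI with 5% fetal bovine serum | doses = one compound concentration, pin transfer | timing = 48 h cytokine plus compound treatment, 10 min reagent incubation | also added = IL-1β, TNF-α and IFN-γ cytokine mix | signal = CellTiter-Glo luminescence measuring cellular ATP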
T cruzi intra: inhibitors of intracellular Trypanosoma cruzi, primary screen, cell-based, plate reader, single point, set 2. intracellular Trypanosoma cruzi in host cells. activity score (inhibition), % at 5.01 µM. 4.9% of 22,000 active. AID 651903, 2012; in the data active means activity score above about 55%;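 further: parasites and compound incubated about four days before reading; 0% = median of neutral control wells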
A1 apoptosis 2: A1 inhibitors via caspase activation, primary screen, cell-based, luminescence, HTS, two replicates; MEF A1-2A-BIM cells, caspase-Glo luminescence, 3 h; percent of clofoctol response, DMSO zero; caspase activation, % (concentration not given with the values); 24,000 tested, under 10 active; AID 2465, 2010; in the data active means caspase activation above about 5.9%
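Material: A1-2A-BIM-expressing MEF cells. Buffer or medium: RPMI-1640 plus 10% FBS. Incubation: cells settled overnight, compound exposure 3 h at 37 °C, 5% CO2. Signal: Caspase-Glo 3/7 luminescence, 1 h at room temperature.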
Active calls of the source: *; ? = inconclusive; / = no result shown.

SMILES	INS-1E rescue	T cruzi intra	A1 apoptosis 2
Cc1ccc(S(=O)(=O)Nc2ccc3c(c2)C(=O)N([C@@H](C)CO)C[C@@H](C)[C@H](CN(C)Cc2ccc(-c4ccccc4)cc2)O3)cc1	-8	?	/
COc1ccc([Si](C)(C)[C@@H]2[C@@H](CCO)O[C@]3(C(=O)N(Cc4cccc(NC(=O)[C@H](C)O)c4)c4ccccc43)[C@H]2C)cc1	/	/	0
O=C(CCCCC(=O)N/N=C/c1ccc(Br)s1)NO	/	/	-1
C[C@@H]1CN([C@@H](C)CO)C(=O)c2cccc(NC(=O)c3nc4ccccc4s3)c2O[C@@H]1CN(C)CC1CCCCC1	-48	76*	/
C=C(C)[C@@H]1CC=C(/C=N/NC(=O)CCCCCCC(=O)Nc2ccccc2O)CC1	0	-1	1
C[C@@H]1CN([C@H](C)CO)C(=O)c2cc(NC(=O)Nc3cccc4ccccc34)ccc2O[C@H]1CN(C)Cc1ccc(-c2ccccc2)cc1	-12	86*	0
C[C@@H]1CCCCO[C@@H](CN(C)C(=O)c2ccccc2)[C@@H](C)CN([C@@H](C)CO)C(=O)c2cc(NC(=O)Nc3ccc4c(c3)OCO4)ccc2O1	/	/	0
C[C@H]1CN([C@@H](C)CO)C(=O)c2cccc(NC(=O)CCCCCC(=O)Nc3ccccc3N)c2O[C@H]1CN(C)CC1CCCCC1	-11	22	2
O=C(CCCCCCC(=O)Nc1ccccc1O)N/N=C/[C@H](O)[C@@H](O)[C@H](O)[C@H](O)CO	-5	2	0
COC(=O)CCCCCCC(=O)N/N=C/c1cc2c(cc1Br)OCO2	22	1	-1
C[C@@H]1CCCCO[C@H](CN(C)C(=O)Nc2ccc3c(c2)OCO3)[C@@H](C)CN([C@H](C)CO)C(=O)c2cc(NC(=O)Nc3ccc(C(F)(F)F)cc3)ccc2O1	-35	76*	/
C[C@@H]1CN([C@@H](C)CO)C(=O)c2cccc(NC(=O)CCCCCC(=O)Nc3ccccc3N)c2O[C@H]1CN(C)CC1CCCCC1	16	74*	/
C[C@H](CO)N1C[C@H](C)[C@@H](CN(C)Cc2ccc(Cl)c(Cl)c2)Oc2ccc(NC(=O)Nc3ccc(F)cc3)cc2CC1=O	/	/	0
C[C@H]1CN([C@@H](C)CO)C(=O)c2cccc(NC(=O)Nc3ccc4c(c3)OCO4)c2O[C@@H]1CN(C)Cc1ccc(C(=O)Nc2ccccc2N)cc1	10	68*	-1
C[C@@H]1CN([C@H](C)CO)C(=O)c2cccc(NC(=O)Nc3ccc(F)cc3)c2O[C@@H]1CN(C)Cc1ccc(-c2ccccc2)cc1	-47	68*	/
C[C@H](CO)N1C[C@H](C)[C@H](CN(C)Cc2cccc(C(F)(F)F)c2)Oc2ncc(-c3cccc(F)c3)cc2C1=O	/	65*	0
C[C@@H]1CN([C@H](C)CO)C(=O)Cc2cc(N(C)C)ccc2O[C@@H]1CN(C)Cc1ccc(C(F)(F)F)cc1	-1	-4	-1
C[C@H](CO)N1C[C@H](C)[C@@H](CN(C)Cc2ccc(Cl)c(Cl)c2)Oc2ccc(NS(=O)(=O)c3ccc(Cl)cc3)cc2CC1=O	/	/	0
C[C@@H]1CN([C@@H](C)CO)C(=O)Cc2cc(NC(=O)Nc3ccc(C(F)(F)F)cc3)ccc2O[C@H]1CN(C)Cc1ccc(C(F)(F)F)cc1	/	/	0
O=C(CCCCCC(=O)N/N=C/c1cc(Cl)cc(Cl)c1O)NO	/	/	1
C[C@H]1CN([C@@H](C)CO)C(=O)c2cccc(NC(=O)Nc3ccc(F)cc3)c2O[C@@H]1CN(C)Cc1ccc(C(F)(F)F)cc1	-11	13	-1
C[C@@H]1CN([C@H](C)CO)C(=O)c2cccc(NC(=O)c3cnccn3)c2O[C@H]1CN(C)Cc1ccc(Cl)c(Cl)c1	-11	28	/
C=CCNC(=O)[C@H]1[C@@H]2C(=O)O[C@@H](c3ccccc3)[C@@H](c3ccccc3)N2[C@@H](c2ccccc2OCCO)[C@]12C(=O)Nc1ccc(C#CC3=CCCCC3)cc12	/	/	-1
C[C@H](CO)N1C[C@H](C)[C@@H](CN(C)CC2CCCCC2)Oc2c(NC(=O)CCCCCC(=O)Nc3ccccc3N)cccc2C1=O	/	/	0
CCOc1cccc(/C=N/NC(=O)CCCCCCC(=O)OC)c1OCC	6	1	0
SMILES	INS-1E rescue	T cruzi intra	A1 apoptosis 2
C[C@@H]1CN([C@@H](C)CO)C(=O)c2cccc(NC(=O)CCCCCC(=O)Nc3ccccc3N)c2O[C@H]1CN(C)CC1CC1	11	60*	/
C[C@H]1CN([C@@H](C)CO)C(=O)c2cc(NC(=O)Nc3ccc(C(F)(F)F)cc3)ccc2O[C@@H]1CN(C)S(=O)(=O)c1cccs1	-12	2	/
C[C@H]1CN([C@@H](C)CO)C(=O)Cc2cc(NC(=O)Nc3ccccc3)ccc2O[C@@H]1CN(C)Cc1ccc(Oc2ccccc2)cc1	-26	49	/
C[C@H](CO)N1C[C@H](C)[C@H](CN(C)C(=O)Nc2cccc3ccccc23)Oc2ncc(-c3cccc(C(F)(F)F)c3)cc2C1=O	/	62*	/
O=C(N/N=C/c1ccc(-n2ccnc2)cc1)c1ccccn1	-2	7	-9
O=C(CCCCCCC(=O)N/N=C/c1ccc(OCCO)cc1)NO	116*	6	/
Cc1noc(C)c1S(=O)(=O)Nc1ccc2c(c1)CC(=O)N([C@@H](C)CO)C[C@H](C)[C@H](CN(C)Cc1ccc(Cl)c(Cl)c1)O2	-25	55	/
C[C@H]1CCCCO[C@@H](CN(C)Cc2ccc3c(c2)OCO3)[C@@H](C)CN([C@@H](C)CO)C(=O)c2cc(NC(=O)CCC(F)(F)F)ccc2O1	/	/	-1
COc1cc(/C=N/NC(=O)c2ccc(C(=O)NO)cc2)c(Br)cc1O	25	3	-5
COc1ccc(S(=O)(=O)Nc2ccc3c(c2)C(=O)N([C@H](C)CO)C[C@@H](C)[C@H](CN(C)Cc2ccc(C(F)(F)F)cc2)OCCCC[C@@H](C)O3)cc1	/	/	0
Cc1noc(C)c1S(=O)(=O)Nc1ccc2c(c1)CC(=O)N([C@H](C)CO)C[C@@H](C)[C@H](CN(C)Cc1ccc(Cl)c(Cl)c1)O2	-20	63*	0
COC(=O)CCCCCCC(=O)N/N=C/c1cc(Br)cs1	3	-17	1
C[C@H]1CN([C@@H](C)CO)C(=O)c2cccc(NC(=O)c3nc4ccccc4s3)c2O[C@H]1CN(C)S(=O)(=O)c1ccc(F)cc1	-31	74*	/
C[C@H](CO)N1C[C@H](C)[C@H](CN(C)S(=O)(=O)c2cccs2)Oc2ncc(C#Cc3ccc(C(F)(F)F)cc3)cc2C1=O	-21	87*	-2
